Test results from ChEMBL document CHEMBL4265954, “Discovery of potent liver-selective stearoyl-CoA desaturase-1 (SCD1) inhibitors, thiazole-4-acetic acid derivatives, for the treatment of diabetes, hepatic steatosis, and obesity” (Eur J Med Chem, 2018).
Values after ≈ are worked out from the molar mass of the structure shown. Active and inactive are the calls of the source. The calls are words filed in the database; no cut-off is given here.

Columns and labels:
[1] = AUC (0 to infinity) in C57BL/6J mouse at 10 mg/kg, po; type: ADME, organism-based; parameters: dose 10 mg/kg, time infinity, route oral; conditions: in vivo
Mus musculus [2] = assay: Ex vivo inhibition of SCD1 in C57BL/6J mouse eyelid assessed as residual activity at 1 mg/kg, po treated for 6 hrs followed by incubation with [14C]stearoyl-CoA substrate for 30 mins by TLC assay relative to control; type: organism-based
Outline: (§1)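 Male 6-week-old C57BL/6J mice dosed orally as a suspension in 0.5% methylcellulose. Liver or eyelid was taken 6 or 24 h later and homogenized in 100 mM Tris-HCl pH 7.4 with 0.25 M sucrose. S9 was obtained at 10,000 × g, 4 °C. S9 was incubated with [14C]stearoyl-CoA, NADH, MgCl2 and cytochrome b5 at room temperature, 10 min for liver and 30 min for eyelid. Lipids were saponified and run on AgNO3 TLC to quantify stearate and oleate. Result is % of vehicle control.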

Mus musculus [3] = assay: Ex vivo inhibition of SCD1 in C57BL/6J mouse liver assessed as residual activity at 10 mg/kg, po treated for 6 hrs followed by incubation with [14C]stearoyl-CoA substrate for 10 mins by TLC assay relative to control; type: functional; outline: as §1
Mus musculus [4] = assay: Ex vivo inhibition of SCD1 in C57BL/6J mouse eyelid assessed as residual activity at 100 mg/kg, po treated for 24 hrs followed by incubation with [14C]stearoyl-CoA substrate for 30 mins by TLC assay relative to control; type: organism-based; outline: as §1
[5] = Solubility of the compound in PBS at pH 7.2; type: physicochemical
Mus musculus [6] = assay: Ex vivo inhibition of SCD1 in C57BL/6J mouse liver treated orally for 6 hrs followed by incubation with [14C]stearoyl-CoA substrate for 10 mins by TLC assay; type: functional, organism-based; outline: as §1
Mus musculus [7] = assay: Ex vivo inhibition of SCD1 in C57BL/6J mouse eyelid treated orally for 6 hrs followed by incubation with [14C]stearoyl-CoA substrate for 30 mins by TLC assay; type: organism-based; conditions: po; outline: as §1
Mus musculus [8] = assay: Antiobesity activity in high fat diet fed C57BL/6J mouse assessed as reduction in diet-induced body weight gain at 10 mg/kg, po administered as diet mixture for 43 days relative to control; type: functional
Outline: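 C57BL/6J mice, individually housed, fed HFD for one month, then given HFD admixed with drug (0.0040% for 3 mg/kg/day, 0.0133% for 10 mg/kg/day) for 43 days, from 10 to 16 weeks of age. Chow-fed normal group as control. Body weight measured every 3–4 days. Mean ± SD, n=5–8. Dunnett's test versus HFD control.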

Mus musculus [9] = assay: Ex vivo inhibition of SCD1 in C57BL/6J mouse liver assessed as residual activity at 0.1 mg/kg, po treated for 24 hrs followed by incubation with [14C]stearoyl-CoA substrate for 10 mins by TLC assay relative to control; type: functional; outline: as §1
Acyl-CoA desaturase 1 = target: T1, Acyl-CoA desaturase 1 (Mus musculus, UniProt P13516); assay: Inhibition of mouse liver microsome SCD assessed as reduction in [3H]H2O production using stearoyl [9,10-3H]CoA as substrate in presence of NADH incubated for 30 mins by scintillation counting method; type: microsomes
T1 sequence (P13516 whole entry): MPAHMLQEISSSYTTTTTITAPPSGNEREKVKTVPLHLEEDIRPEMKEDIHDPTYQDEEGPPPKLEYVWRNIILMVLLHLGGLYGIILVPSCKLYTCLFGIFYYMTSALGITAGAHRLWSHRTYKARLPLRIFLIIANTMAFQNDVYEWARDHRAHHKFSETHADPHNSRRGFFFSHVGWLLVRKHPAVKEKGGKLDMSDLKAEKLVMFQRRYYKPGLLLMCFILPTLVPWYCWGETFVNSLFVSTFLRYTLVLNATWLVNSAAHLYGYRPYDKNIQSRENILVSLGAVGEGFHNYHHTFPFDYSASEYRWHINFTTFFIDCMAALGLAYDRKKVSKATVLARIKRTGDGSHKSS
Outline: (§2)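 Desaturation of [9,10-3H]stearoyl-CoA measured as released [3H]H2O. Water was separated from charcoal-adsorbed substrate by filtration and counted by scintillation. Remaining activity = (compound − background)/(control − background). DMSO wells served as control and pre-stopped wells as background. IC50 was interpolated from the two points bracketing 50%.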

Mus musculus [10] = assay: Ex vivo inhibition of SCD1 in C57BL/6J mouse eyelid assessed as residual activity at 1 mg/kg, po treated for 24 hrs followed by incubation with [14C]stearoyl-CoA substrate for 30 mins by TLC assay relative to control; type: organism-based; outline: as §1
Stearoyl-CoA desaturase = target: T2, Stearoyl-CoA desaturase (Homo sapiens, UniProt O00767); assay: Inhibition of recombinant human SCD1 expressed in baculovirus expression system assessed as reduction in [3H]H2O production using stearoyl [9,10-3H]CoA as substrate in presence of NADH incubated for 30 mins by scintillation counting method; outline: as §2
T2 sequence (O00767 whole entry): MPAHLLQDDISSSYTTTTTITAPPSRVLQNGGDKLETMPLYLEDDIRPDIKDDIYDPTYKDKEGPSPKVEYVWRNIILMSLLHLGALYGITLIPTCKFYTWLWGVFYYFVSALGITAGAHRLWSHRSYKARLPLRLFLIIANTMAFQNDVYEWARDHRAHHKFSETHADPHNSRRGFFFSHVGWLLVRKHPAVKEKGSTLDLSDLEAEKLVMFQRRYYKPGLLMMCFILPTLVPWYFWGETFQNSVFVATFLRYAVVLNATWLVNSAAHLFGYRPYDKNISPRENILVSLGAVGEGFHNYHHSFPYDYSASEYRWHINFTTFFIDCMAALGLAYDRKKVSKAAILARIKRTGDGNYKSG

[11] = Apparent permeability of the compound in human Caco2 cells; type: ADME, cell-based; conditions: Caco-2
Mus musculus [12] = assay: Ex vivo inhibition of SCD1 in C57BL/6J mouse eyelid assessed as residual activity at 10 mg/kg, po treated for 6 hrs followed by incubation with [14C]stearoyl-CoA substrate for 30 mins by TLC assay relative to control; type: organism-based; outline: as §1
Mus musculus [13] = assay: Ex vivo inhibition of SCD1 in C57BL/6J mouse liver assessed as residual activity at 10 mg/kg, po treated for 24 hrs followed by incubation with [14C]stearoyl-CoA substrate for 10 mins by TLC assay relative to control; type: functional; outline: as §1
Mus musculus [14] = assay: Ex vivo inhibition of SCD1 in C57BL/6J mouse liver assessed as residual activity at 0.1 mg/kg, po treated for 6 hrs followed by incubation with [14C]stearoyl-CoA substrate for 10 mins by TLC assay relative to control; type: functional; outline: as §1
Mus musculus [15] = assay: Ex vivo inhibition of SCD1 in C57BL/6J mouse eyelid assessed as residual activity at 0.1 mg/kg, po treated for 6 hrs followed by incubation with [14C]stearoyl-CoA substrate for 30 mins by TLC assay relative to control; type: organism-based; outline: as §1
Mus musculus [16] = assay: Ex vivo inhibition of SCD1 in C57BL/6J mouse eyelid assessed as residual activity at 0.1 mg/kg, po treated for 24 hrs followed by incubation with [14C]stearoyl-CoA substrate for 30 mins by TLC assay relative to control; type: organism-based; outline: as §1
Mus musculus [17] = assay: Ex vivo inhibition of SCD1 in C57BL/6J mouse liver assessed as residual activity at 1 mg/kg, po treated for 6 hrs followed by incubation with [14C]stearoyl-CoA substrate for 10 mins by TLC assay relative to control; type: functional; outline: as §1
Mus musculus [18] = assay: Ex vivo inhibition of SCD1 in C57BL/6J mouse liver assessed as residual activity at 1 mg/kg, po treated for 24 hrs followed by incubation with [14C]stearoyl-CoA substrate for 10 mins by TLC assay relative to control; type: functional; outline: as §1
[19] = Oral bioavailability in C57BL/6J mouse at 10 mg/kg; type: ADME, organism-based; conditions: in vivo
Outline: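 Two male C57BL/6J mice per route, 10 mg/kg po and 1 mg/kg iv. Plasma concentration–time profiles gave Cmax, tmax, terminal half-life and AUC0-inf. Bioavailability was derived from the po and iv data.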

[20] = target: Acyl-CoA (8-3)-desaturase (Homo sapiens, UniProt O60427); assay: Inhibition of delta-5 fatty acid desaturase (unknown origin)
Chain of Acyl-CoA (8-3)-desaturase (O60427 whole entry): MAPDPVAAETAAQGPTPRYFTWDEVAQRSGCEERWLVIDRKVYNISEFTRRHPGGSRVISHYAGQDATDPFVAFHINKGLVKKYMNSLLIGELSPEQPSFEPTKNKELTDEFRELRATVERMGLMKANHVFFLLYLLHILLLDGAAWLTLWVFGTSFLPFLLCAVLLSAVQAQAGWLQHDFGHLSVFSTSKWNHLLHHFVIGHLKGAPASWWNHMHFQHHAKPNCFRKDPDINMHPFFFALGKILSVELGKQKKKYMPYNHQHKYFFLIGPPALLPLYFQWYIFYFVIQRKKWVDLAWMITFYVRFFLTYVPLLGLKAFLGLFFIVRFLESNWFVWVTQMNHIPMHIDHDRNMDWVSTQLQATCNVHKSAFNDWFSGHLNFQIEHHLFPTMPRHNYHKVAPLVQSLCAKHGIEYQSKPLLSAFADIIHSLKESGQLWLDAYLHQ

Mus musculus [21] = assay: Ex vivo inhibition of SCD1 in C57BL/6J mouse eyelid assessed as residual activity at 10 mg/kg, po treated for 24 hrs followed by incubation with [14C]stearoyl-CoA substrate for 30 mins by TLC assay relative to control; type: organism-based; outline: as §1

AUC(0-inf) [1]: 2.4 µM·h | Activity (Mus musculus [2]): 41% | Activity (Mus musculus [4]): 4% | solubility [5]: 2.4 µM (≈ 0.81 µg/mL) | inhibition (INH) (Mus musculus [7]): Dose-dependent effect | IC50 (Acyl-CoA desaturase 1): 3.8 nM | Activity (Mus musculus [10]): 82% | IC50 (Stearoyl-CoA desaturase): 6.4 nM | Papp [11]: 12.7 ×10⁻⁶ cm/s | Activity (Mus musculus [12]): -2% | Activity (Mus musculus [15]): 144% | Activity (Mus musculus [16]): 100% | bioavailability [19]: 15% | IC50 [20]: > 30000 nM | Activity (Mus musculus [21]): 4%
Compound: Cc1csc(NC(=O)c2ccc(CNc3ccccc3C)cc2)n1
Activity (Mus musculus [3]): 22% | inhibition (Mus musculus [6]): Dose-dependent effect | Activity (Mus musculus [8]): Active | Activity (Mus musculus [9]): 105% | Activity (Mus musculus [13]): 109% | Activity (Mus musculus [14]): 58% | Activity (Mus musculus [17]): 24% | Activity (Mus musculus [18]): 120%
